Experimental data gathered from unrelated publications.
Lines come from different studies, so protocols differ. Converted amounts (≈) assume the structure as drawn.

Compound | organism | assay | system | setting | quantity | result
Nc1ncc(-c2cccc(S(N)(=O)=O)c2)c2scc(-c3ccc(F)c(Cl)c3)c12 | Trypanosoma brucei | parasite growth | – | – | EC50 | 10000 nM
COc1ncccc1CNc1cccc(-n2c(/C=C/c3ccc(C#N)cc3)nc3ccccc3c2=O)c1 | Enterococcus faecium | microbial growth, broth dilution | NCTC7171 | – | MIC | > 128 µg/mL
CC(C)Oc1c(NC(=O)c2ccc(NC(=O)c3ccc(NC(=O)[C@H](CC(N)=O)NC(=O)c4ccc(NC(=O)c5ccc(C#N)cn5)cc4)cc3)c(OC(C)C)c2O)ccc(C(=O)O)c1O | Citrobacter freundii | microbial growth | DSM30039 | – | MIC | 0.5 µg/mL (≈ 0.564 µM)
CC(=O)Oc1ccc(-n2c(/C=C/c3ccc([N+](=O)[O-])cc3)nc3ccccc3c2=O)cc1 | Enterococcus faecium | microbial growth, broth dilution | NCTC7171 | – | MIC | 32 µg/mL (≈ 74.9 µM)
C#CCCCCCCCCCCCC(O)CC(O)CO (stereo not drawn) | Mycobacterium intracellulare | microbial growth, resazurin | ATCC23068 | – | IC50 | > 200 µg/mL
O=C(Nc1ccccc1-c1ccc(F)c(F)c1)c1nccnc1C(F)(F)F | Monilinia fructicola | microbial growth | – | – | EC50 | 0.11 µg/mL
N#Cc1ccc(/C=C/c2nc3ccncc3c(=O)n2-c2cccc(C(N)=O)c2)cc1 | Enterococcus faecium | microbial growth, broth dilution | NCTC7171 | – | MIC | > 128 µg/mL
Cl.NCc1ccccc1Oc1ccc(-c2noc(-c3ccc(O)cc3)n2)cc1 | Enterococcus faecium | microbial growth, broth dilution | – | 24 h | MIC | 8 µg/mL
CCn1c(-c2nonc2N)nc2c(C#CC(C)(C)O)ncc(OC3CCNCC3)c21 | Plasmodium berghei | parasite growth, luciferase | human | liver stage | IC50 | 7300 nM
Nc1ncnc2occ(-c3ccc(NC(=O)Nc4cc(C(F)(F)F)ccc4F)cc3)c12 | Trypanosoma brucei | parasite growth | – | – | EC50 | 2510 nM
NC(=O)c1cccc(-n2c(/C=C/c3ccc(Cl)cc3)nc3ccncc3c2=O)c1 | Enterococcus faecium | microbial growth, broth dilution | NCTC7171 | – | MIC | > 128 µg/mL
O=C(Nc1ccc(Oc2ccc3nc(NC(=O)c4ccco4)[nH]c3c2)cc1)Nc1cc(C(F)(F)F)ccc1F | Trypanosoma brucei | parasite growth | – | – | EC50 | 2510 nM
COC(=O)c1ccc2c(c1)C(=Cc1cc(Br)c(O)c(Br)c1)C(=O)N2 | Plasmodium berghei | parasite growth, luciferase | human | liver stage | IC50 | 6700 nM
CCCN(CCS(C)(=O)=O)Cc1ccc(-c2ccc3ncnc(Nc4ccc(OCc5cccc(F)c5)c(Cl)c4)c3c2)o1 | Trypanosoma brucei | parasite growth | – | – | EC50 | 2000 nM
Cl.NCCCc1ccc(Oc2ccc(-c3noc(-c4ccc(O)cc4)n3)cc2)cc1 | Enterococcus faecium | microbial growth, broth dilution | – | 24 h | MIC | 2 µg/mL
C#CCCCCCCCCC=CCC(O)CC(O)CO (stereo not drawn) | Mycobacterium intracellulare | microbial growth, resazurin | ATCC23068 | – | IC50 | > 200 µg/mL
CS(=O)(=O)c1ccc(/C=C/c2nc3ccccc3c(=O)n2-c2cccc(C(=O)O)c2)cc1 | Enterococcus faecium | microbial growth, broth dilution | NCTC7171 | – | MIC | > 128 µg/mL
COc1ccccc1-c1cc(/C=C2\C(=O)Nc3ncc(Br)cc32)cc(Br)c1O | Trypanosoma brucei | parasite growth | – | – | EC50 | 2510 nM
